Legend:
Rattus norvegicus [1] = assay: Antinociceptive activity in Wistar rat partial sciatic nerve ligation model assessed as reversal of tactile allodynia at 100 mg/kg, ip after 120 mins relative to control; assay type: functional; settings: route intraperitoneal
Rattus norvegicus [2] = assay: Antinociceptive activity in Wistar rat partial sciatic nerve ligation model assessed as reversal of cold allodynia at 100 mg/kg, ip after 60 mins (reference value: 2.5 +/- 0.3%); assay type: functional; settings: route intraperitoneal
Mus musculus [3] = assay: Antinociceptive activity in Swiss albino mouse assessed as inhibition of formalin-induced flinching at 100 mg/kg administered 30 mins prior to test measured for 10 to 30 mins relative to control; assay type: functional
Rattus norvegicus [4] = assay: Antinociceptive activity in Wistar rat partial sciatic nerve ligation model assessed as reversal of spontaneous pain response at 100 mg/kg, ip after 30 mins (reference value: 3.2 +/- 0.3%); assay type: functional; settings: route intraperitoneal
Rattus norvegicus [5] = assay: Antinociceptive activity in Wistar rat chronic constriction injury model assessed as reversal of cold allodynia at 100 mg/kg, ip after 30 mins (reference value: 0.6 +/- 2.7%); assay type: functional; settings: route intraperitoneal
Rattus norvegicus [6] = assay: Antinociceptive activity in Wistar rat chronic constriction injury model assessed as reversal of mechanical allodynia at 100 mg/kg, ip after 30 mins (reference value: 4.7 +/- 2.1%); assay type: functional; settings: route intraperitoneal
Rattus norvegicus [7] = assay: Antinociceptive activity in Wistar rat partial sciatic nerve ligation model assessed as reversal of mechanical allodynia at 100 mg/kg, ip after 60 mins (reference value: 2.8 +/- 0.3%); assay type: functional; settings: route intraperitoneal
Rattus norvegicus [8] = assay: Antinociceptive activity in Wistar rat partial sciatic nerve ligation model assessed as reversal of tactile allodynia at 100 mg/kg, ip after 30 mins (reference value: 7.7 +/- 0.7%); assay type: functional; settings: route intraperitoneal
Rattus norvegicus [9] = assay: Antinociceptive activity in Wistar rat partial sciatic nerve ligation model assessed as reversal of cold allodynia at 100 mg/kg, ip after 30 mins (reference value: 4.1 +/- 1.0%); assay type: functional; settings: route intraperitoneal
Rattus norvegicus [10] = assay: Antinociceptive activity in Wistar rat chronic constriction injury model assessed as reversal of spontaneous pain response at 100 mg/kg, ip after 60 mins (reference value: 4.6 +/- 0.6%); assay type: functional; settings: route intraperitoneal
Rattus norvegicus [11] = assay: Antinociceptive activity in Wistar rat chronic constriction injury model assessed as reversal of mechanical allodynia at 100 mg/kg, ip after 60 mins (reference value: 4.9 +/- 1.0%); assay type: functional; settings: route intraperitoneal
Mus musculus [12] = assay: Antinociceptive activity in Swiss albino mouse assessed as inhibition of acetic acid-induced writhing at 100 mg/kg administered 30 mins prior to acetic acid-challenge measured for 30 mins relative to control; assay type: functional
Outline: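 Swiss albino mice (20–25 g, either sex); writhing induced by i.p. 0.1 mL of 2.0% v/v acetic acid given half an hour after test compound dosing.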

Rattus norvegicus [13] = assay: Antinociceptive activity in Wistar rat partial sciatic nerve ligation model assessed as reversal of mechanical allodynia at 100 mg/kg, ip after 30 mins (reference value: 2.9 +/- 0.3%); assay type: functional; settings: route intraperitoneal
Rattus norvegicus [14] = assay: Antinociceptive activity in Wistar rat partial sciatic nerve ligation model assessed as reversal of cold allodynia at 100 mg/kg, ip after 120 mins (reference value: 1.5 +/- 0.5%); assay type: functional; settings: route intraperitoneal
Mus musculus [15] = assay: Neurotoxicity in Swiss albino mouse assessed as minimal motor impairment at 300 mg/kg after 4 hrs by rotarod test; assay type: toxicity, organism-based; set-up: dose 300 mg/kg; settings: in vivo
Outline: (§1)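 Swiss albino mice of either sex, 20-25 g, dosed at 30, 100 and 300 mg/kg, three per group. Minimal motor impairment scored by rotarod at 0.5 and 4.0 h after dosing. Reported value is the lowest dose giving impairment in half or more of the mice.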

Rattus norvegicus [16] = assay: Antinociceptive activity in Wistar rat chronic constriction injury model assessed as reversal of mechanical allodynia at 100 mg/kg, ip after 120 mins (reference value: 5.3 +/- 0.5%); assay type: functional; settings: route intraperitoneal
Mus musculus [17] = assay: Neurotoxicity in Swiss albino mouse assessed as minimal motor impairment at 300 mg/kg after 0.5 hrs by rotarod test; assay type: toxicity, organism-based; set-up: dose 300 mg/kg; settings: in vivo; outline: as §1
Rattus norvegicus [18] = assay: Antinociceptive activity in Wistar rat partial sciatic nerve ligation model assessed as reversal of spontaneous pain response at 100 mg/kg, ip after 60 mins (reference value: 2.9 +/- 0.3%); assay type: functional; settings: route intraperitoneal
Rattus norvegicus [19] = assay: Antinociceptive activity in Wistar rat partial sciatic nerve ligation model assessed as reversal of tactile allodynia at 100 mg/kg, ip after 60 mins (reference value: 12.5 +/- 1.2%); assay type: functional; settings: route intraperitoneal
Rattus norvegicus [20] = assay: Antinociceptive activity in Wistar rat partial sciatic nerve ligation model assessed as reversal of mechanical allodynia at 100 mg/kg, ip after 120 mins (reference value: 2.9 +/- 0.3%); assay type: functional; settings: route intraperitoneal
Rattus norvegicus [21] = assay: Antinociceptive activity in Wistar rat partial sciatic nerve ligation model assessed as reversal of spontaneous pain response at 100 mg/kg, ip after 120 mins (reference value: 1.2 +/- 0.1%); assay type: functional; settings: route intraperitoneal
Rattus norvegicus [22] = assay: Antinociceptive activity in Wistar rat chronic constriction injury model assessed as reversal of spontaneous pain response at 100 mg/kg, ip after 30 mins (reference value: 8.9 +/- 4.6%); assay type: functional; settings: route intraperitoneal
Rattus norvegicus [23] = assay: Antinociceptive activity in Wistar rat chronic constriction injury model assessed as reversal of cold allodynia at 100 mg/kg, ip after 120 mins (reference value: 5.4 +/- 1.9%); assay type: functional; settings: route intraperitoneal
Rattus norvegicus [24] = assay: Antinociceptive activity in Wistar rat chronic constriction injury model assessed as reversal of spontaneous pain response at 100 mg/kg, ip after 120 mins (reference value: 4.5 +/- 0.2%); assay type: functional; settings: route intraperitoneal
Mus musculus [25] = assay: Antinociceptive activity in Swiss albino mouse assessed as inhibition of formalin-induced flinching at 100 mg/kg administered 30 mins prior to test measured up to 5 mins relative to control; assay type: functional
Rattus norvegicus [26] = assay: Antinociceptive activity in Wistar rat chronic constriction injury model assessed as reversal of tactile allodynia at 100 mg/kg, ip after 30 mins (reference value: 3.4 +/- 0.8%); assay type: functional; settings: route intraperitoneal
Rattus norvegicus [27] = assay: Antinociceptive activity in Wistar rat chronic constriction injury model assessed as reversal of tactile allodynia at 100 mg/kg, ip after 60 mins (reference value: 1.3 +/- 0.3%); assay type: functional; settings: route intraperitoneal
Rattus norvegicus [28] = assay: Antinociceptive activity in Wistar rat chronic constriction injury model assessed as reversal of tactile allodynia at 100 mg/kg, ip after 120 mins (reference value: 4.1 +/- 2.1%); assay type: functional; settings: route intraperitoneal
Rattus norvegicus [29] = assay: Antinociceptive activity in Wistar rat chronic constriction injury model assessed as reversal of cold allodynia at 100 mg/kg, ip after 60 mins (reference value: 6.3 +/- 1.9%); assay type: functional; settings: route intraperitoneal

| Compound | Activity (Rattus norvegicus [1]) [%] | Activity (Rattus norvegicus [2]) [%] | inhibition in vivo at 100 mg/kg (Mus musculus [3]) [%] | Activity (Rattus norvegicus [4]) [%] | Activity (Rattus norvegicus [5]) [%] | Activity (Rattus norvegicus [6]) [%] | Activity (Rattus norvegicus [7]) [%] | Activity (Rattus norvegicus [8]) [%] | Activity (Rattus norvegicus [9]) [%] | Activity (Rattus norvegicus [10]) [%] | Activity (Rattus norvegicus [11]) [%] | inhibition in vivo at 100 mg/kg (Mus musculus [12]) [%] | Activity (Rattus norvegicus [13]) [%] | Activity (Rattus norvegicus [14]) [%] | Activity (Mus musculus [15]) | Activity (Rattus norvegicus [16]) [%] | Activity (Mus musculus [17]) | Activity (Rattus norvegicus [18]) [%] | Activity (Rattus norvegicus [19]) [%] | Activity (Rattus norvegicus [20]) [%] | other results |
| --- | --- | --- | --- | --- | --- | --- | --- | --- | --- | --- | --- | --- | --- | --- | --- | --- | --- | --- | --- | --- | --- |
| CCN1CCc2c(c(C)nn2C(=O)Nc2ccc(Cl)cc2)C1 | 14.2 | 7.9 | 7.5 | 13.6 | 15.9 | 14.6 | 5 | 18.1 | 13.2 | 15 | 14.6 | 55.2 | 17.5 | 11 | Non-toxic | 8.3 | Non-toxic | 12.7 | 8.2 | 11.3 | Activity (Rattus norvegicus [21]): 11%; Activity (Rattus norvegicus [22]): 16.9%; Activity (Rattus norvegicus [23]): 9.5%; Activity (Rattus norvegicus [24]): 27.4%; inhibition in vivo at 100 mg/kg (Mus musculus [25]): 1.7%; Activity (Rattus norvegicus [26]): 13.2%; Activity (Rattus norvegicus [27]): 8%; Activity (Rattus norvegicus [28]): 19.7%; Activity (Rattus norvegicus [29]): 23% |
| CCN1CCc2c(c(C)nn2C(=O)Nc2ccc(Br)cc2)C1 | 29.2 | 43.7 | 81.6 | 56.7 | 67.4 | 83.3 | 70 | 58.3 | 59.7 | 65.1 | 66.7 | 59.7 | 50 | 41.5 | Non-toxic | 61.1 | Non-toxic | 60.8 | 58.3 | 40 | Activity (Rattus norvegicus [21]): 41.3%; Activity (Rattus norvegicus [22]): 73.9%; Activity (Rattus norvegicus [23]): 32.6%; Activity (Rattus norvegicus [24]): 63.6%; inhibition in vivo at 100 mg/kg (Mus musculus [25]): 1.7%; Activity (Rattus norvegicus [26]): 57.7%; Activity (Rattus norvegicus [27]): 70.5%; Activity (Rattus norvegicus [28]): 57.7%; Activity (Rattus norvegicus [29]): 38.1% |
| CCN1CCc2c(c(C(C)(C)C)nn2C(=O)Nc2ccc(Cl)cc2)C1 | 28.5 | 17.2 | 68.3 | 20.9 | 17.8 | 20 | 16.7 | 15.1 | 18.2 | 22.3 | 11.7 | 15.8 | 11.1 | 10.6 | Non-toxic | 2.2 | Non-toxic | 13.9 | 3.5 | 11.1 | Activity (Rattus norvegicus [21]): 6.3%; Activity (Rattus norvegicus [22]): 18.3%; Activity (Rattus norvegicus [23]): 10.5%; Activity (Rattus norvegicus [24]): 12.5%; inhibition in vivo at 100 mg/kg (Mus musculus [25]): 3.5%; Activity (Rattus norvegicus [26]): 13.8%; Activity (Rattus norvegicus [27]): 13.8%; Activity (Rattus norvegicus [28]): 12.8%; Activity (Rattus norvegicus [29]): 10.8% |

Source: ChEMBL document CHEMBL2412964, “Discovery of novel tetrahydro-pyrazolo [4,3-c] pyridines for the treatment of neuropathic pain: synthesis and neuropharmacology” (Eur J Med Chem, 2013)
